Here are results for two compounds from ChEMBL document CHEMBL1275556, “High prevalence of plasmid-mediated quinolone resistance genes qnr and aac(6')-Ib-cr in clinical isolates of Enterobacteriaceae from nine teaching hospitals in China” (2008).

As usually defined, the MIC is the least concentration at which growth counts as inhibited.

Experiment [1] has as its system Escherichia coli. Briefly: Antimicrobial activity against aac(6')-Ib-cr-positive Escherichia coli FJ3 harboring GyrA S83L, ParC S80R mutant, wild-type GyrB and qnrB genes by agar dilution method in presence of Tazobactam. In kind it is functional. The procedure, abridged: (§1)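 MICs measured by CLSI agar dilution (M7-A7) and interpreted against CLSI M100-S17 breakpoints. Strains were clinical Enterobacteriaceae isolates or the azide-resistant E. coli J53 recipient.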
For orientation: In agar dilution the substance is mixed into plates at graded concentrations.

For experiment [2], the system named is Enterobacter cloacae. As to the kind of experiment: Antimicrobial activity against aac(6')-Ib-cr-negative Enterobacter cloacae FJ67 harboring […] and qnrS genes by agar dilution method in presence of Tazobactam. Format: functional. The method, boiled down: (§2)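 MICs were determined by the CLSI agar dilution method (M7-A7) and interpreted against CLSI M100-S17 breakpoints.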

The test system of experiment [3] is Enterobacter cloacae. As to the kind of experiment: Antimicrobial activity against aac(6')-Ib-cr-negative Enterobacter cloacae WH42 harboring wild-type GyrA, ParC, GyrB and qnrA genes by agar dilution method in presence of Tazobactam. Format: functional. The procedure, abridged: as §1
Experiment [4] has as its system Klebsiella pneumoniae. As to the kind of experiment: Antimicrobial activity against aac(6')-Ib-cr-positive Klebsiella pneumoniae JN132T harboring qnrB gene by agar dilution method in presence of Tazobactam. Format: functional. The method, boiled down:
(§3)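 Transconjugants came from conjugation of qnr and/or aac(6')-Ib-cr donors into azide-resistant E. coli J53. […] MICs were measured by CLSI agar dilution (M7-A7) and interpreted per M100-S17.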

Experiment [5] concerns Klebsiella pneumoniae. As to the kind of experiment: Antimicrobial activity against aac(6')-Ib-cr-positive Klebsiella pneumoniae SY26T harboring wild-type GyrA, ParC, GyrB and qnrB genes by agar dilution method in presence of Tazobactam. In kind it is functional. The method, boiled down: (§4)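 Transconjugants were made by conjugating a qnr/aac(6')-Ib-cr donor with azide-resistant E. coli J53. Selection used Trypticase soy agar with sodium azide 150 µg/ml and sulfamethoxazole 180 µg/ml. […] MICs were read by CLSI agar dilution (M7-A7) and interpreted per M100-S17.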

For experiment [6], the system named is Enterobacter cloacae. Briefly: Antimicrobial activity against aac(6')-Ib-cr-negative Enterobacter cloacae FJ67T harboring qnrS gene by agar dilution method in presence of Tazobactam. Format: functional. The method, boiled down: as §2
Experiment [7] has as its system Klebsiella pneumoniae. Briefly: Antimicrobial activity against aac(6')-Ib-cr-positive Klebsiella pneumoniae WH99 harboring wild-type GyrA, ParC, GyrB and qnrB genes by agar dilution method in presence of Tazobactam. Format: functional. The procedure, abridged: as §1
Experiment [8] deals with Citrobacter freundii. As to the kind of experiment: Antimicrobial activity against aac(6')-Ib-cr-positive Citrobacter freundii JN1T by agar dilution method in presence of Tazobactam. Format: functional. The method, boiled down:
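MIC by CLSI agar dilution (M7-A7), with categories interpreted per CLSI M100-S17.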

Experiment [9] concerns Escherichia coli. As to the kind of experiment: Antimicrobial activity against Escherichia coli J53 harboring wild-type GyrA, ParC, GyrB genes by agar dilution method in presence of beta-lactamase inhibitor Tazobactam. Format: functional. The method, boiled down: as §1
The test system of experiment [10] is Enterobacter cloacae. As to the kind of experiment: Antimicrobial activity against aac(6')-Ib-cr-negative Enterobacter cloacae SH39T harboring qnrA gene by agar dilution method in presence of Tazobactam. Format: functional. The procedure, abridged: as §2
The test system of experiment [11] is Citrobacter freundii. As to the kind of experiment: Antimicrobial activity against aac(6')-Ib-cr-positive Citrobacter freundii JS33 harboring GyrA T83I mutant, wild-type ParC, GyrB, qnrA and qnrB genes by agar dilution method in presence of Tazobactam. In kind it is functional. The method, boiled down:
as §2

For experiment [12], the system named is Enterobacter cloacae. Briefly: Antimicrobial activity against aac(6')-Ib-cr-negative Enterobacter cloacae GZ47T harboring qnrB gene by agar dilution method in presence of Tazobactam. Format: functional. The method, boiled down:
as §2

The test system of experiment [13] is Klebsiella pneumoniae. As to the kind of experiment: Antimicrobial activity against aac(6')-Ib-cr-negative Klebsiella pneumoniae SY22T harboring qnrS gene by agar dilution method. In kind it is functional. The procedure, abridged: as §2
Experiment [14] has as its system Citrobacter freundii. Briefly: Antimicrobial activity against aac(6')-Ib-cr-positive Citrobacter freundii JN1 harboring GyrA T83I, ParC S80I mutant, wild-type GyrB and qnrA genes by agar dilution method in presence of clavulanic acid. Format: functional. The method, boiled down:
as §2

Experiment [15] concerns Escherichia coli. Briefly: Antimicrobial activity against aac(6')-Ib-cr-positive Escherichia coli FJ3T harboring wild-type GyrA, ParC, GyrB and qnrB genes by agar dilution method.
The test system of experiment [16] is Klebsiella pneumoniae. Briefly: Antimicrobial activity against aac(6')-Ib-cr-positive Klebsiella pneumoniae JN41T harboring qnrB gene by agar dilution method. In kind it is functional. The method, boiled down:
as §4

The test system of experiment [17] is Citrobacter freundii. Briefly: Antimicrobial activity against aac(6')-Ib-cr-negative Citrobacter freundii JN64T harboring qnrA gene by agar dilution method in presence of clavulanic acid. In kind it is functional. The method, boiled down:
(§5)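 Transconjugants came from conjugation of qnr and/or aac(6')-Ib-cr-carrying donors with azide-resistant E. coli J53. […] MICs were determined by CLSI agar dilution (M7-A7) and interpreted by M100-S17.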

The test system of experiment [18] is Escherichia coli. As to the kind of experiment: Antimicrobial activity against aac(6')-Ib-cr-negative Escherichia coli PU12 harboring GyrA S83L mutant, wild-type GyrB, ParC and qnrS genes by agar dilution method. In kind it is functional. The method, boiled down: as §2
In experiment [19] the test system is Citrobacter freundii. Briefly: Antimicrobial activity against aac(6')-Ib-cr-positive Citrobacter freundii JS33 harboring GyrA T83I mutant, wild-type ParC, GyrB, qnrA and qnrB genes by agar dilution method. In kind it is functional. The method, boiled down: as §2
For experiment [20], the system named is Klebsiella pneumoniae. Briefly: Antimicrobial activity against aac(6')-Ib-cr-negative Klebsiella pneumoniae SY22 harboring GyrA S83I, ParC S80I mutant, wild-type GyrB and qnrS genes by agar dilution method in presence of clavulanic acid. In kind it is functional. The method, boiled down: (§6)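 MICs were determined by CLSI agar dilution (M7-A7) and interpreted by CLSI M100-S17 breakpoints. The curator's line names the β-lactamase inhibitor added.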

The test system of experiment [21] is Enterobacter cloacae. As to the kind of experiment: Antimicrobial activity against aac(6')-Ib-cr-negative Enterobacter cloacae SH39 harboring GyrA S83I, ParC S80I mutant, wild-type GyrB and qnrA genes by agar dilution method in presence of clavulanic acid. Format: functional. The method, boiled down: as §6
Experiment [22] relates to Klebsiella pneumoniae. Briefly: Antimicrobial activity against aac(6')-Ib-cr-positive Klebsiella pneumoniae JN41 harboring GyrA S83I, ParC S80I mutant, wild-type GyrB and qnrB genes by agar dilution method in presence of clavulanic acid. In kind it is functional. The method, boiled down: as §6
The subject of experiment [23] is Klebsiella pneumoniae. Briefly: Antimicrobial activity against aac(6')-Ib-cr-positive Klebsiella pneumoniae GZ40T harboring qnrB gene by agar dilution method.
Experiment [24] deals with Klebsiella pneumoniae. Briefly: Antimicrobial activity against aac(6')-Ib-cr-positive Klebsiella pneumoniae WH99T harboring qnrB gene by agar dilution method. In kind it is functional. The procedure, abridged:
as §4

The subject of experiment [25] is Citrobacter freundii. As to the kind of experiment: Antimicrobial activity against aac(6')-Ib-cr-negative Citrobacter freundii JN64 harboring GyrA T83I, wild-type ParC, GyrB and qnrA genes by agar dilution method. In kind it is functional. The procedure, abridged:
as §2

The test system of experiment [26] is Enterobacter cloacae. As to the kind of experiment: Antimicrobial activity against aac(6')-Ib-cr-positive Enterobacter cloacae FJ63T harboring qnrS gene by agar dilution method. In kind it is functional.
Experiment [27] deals with Enterobacter cloacae. Briefly: Antimicrobial activity against aac(6')-Ib-cr-negative Enterobacter cloacae GZ47 harboring qnrB and qnrS genes by agar dilution method. In kind it is functional.
The subject of experiment [28] is Klebsiella pneumoniae. Briefly: Antimicrobial activity against aac(6')-Ib-cr-positive Klebsiella pneumoniae JN132T harboring qnrB gene by agar dilution method in presence of clavulanic acid. In kind it is functional. The procedure, abridged:
as §3

In experiment [29] the test system is Enterobacter cloacae. Briefly: Antimicrobial activity against aac(6')-Ib-cr-negative Enterobacter cloacae FJ61T harboring qnrS gene by agar dilution method. In kind it is functional.
The subject of experiment [30] is Klebsiella pneumoniae. Briefly: Antimicrobial activity against aac(6')-Ib-cr-positive Klebsiella pneumoniae SY26T harboring wild-type GyrA, ParC, GyrB and qnrB genes by agar dilution method. Format: functional. The method, boiled down:
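Transconjugants were made by conjugating a qnr/aac(6')-Ib-cr donor with azide-resistant E. coli J53. MICs were read by CLSI agar dilution (M7-A7) and interpreted per M100-S17.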

In experiment [31] the test system is Enterobacter cloacae. Briefly: Antimicrobial activity against aac(6')-Ib-cr-negative Enterobacter cloacae FJ67T harboring qnrS gene by agar dilution method in presence of clavulanic acid. Format: functional. The procedure, abridged: as §5

Converted amounts (≈) assume the structure as drawn.

`CCN1CCN(C(=O)N[C@@H](C(=O)N[C@@H]2C(=O)N3[C@@H]2SC(C)(C)[C@@H]3C(=O)O)c2ccccc2)C(=O)C1=O` [PIPERACILLIN]: the MIC worked out at 2 µg/mL in [1]; 1 µg/mL in [2]; 64 µg/mL in [3]; 4 µg/mL in experiment [4]; 2 µg/mL in [5]; 1 µg/mL in experiment [6]. Also, the MIC in experiment [7] came to 8 µg/mL; in [8] it was 2 µg/mL; in experiment [9], 1 µg/mL; in experiment [10] it was 1 µg/mL; in experiment [11], 8 µg/mL; in experiment [12] it was 2 µg/mL.
As to `CO/N=C(\C(=O)N[C@@H]1C(=O)N2C(C(=O)O)=C(COC(C)=O)CS[C@H]12)c1csc(N)n1` [CEFOTAXIME], the MIC in [13] amounted to 0.5 µg/mL (≈ 1.1 µM); in [14] it was 128 µg/mL; in experiment [15], 64 µg/mL (≈ 141 µM); in [16], 16 µg/mL (≈ 35.1 µM); in [17], 0.064 µg/mL; in [18] it was 16 µg/mL (≈ 35.1 µM). For the same compound, the MIC in experiment [19] came out at 8 µg/mL (≈ 17.6 µM); in experiment [20] it was 0.064 µg/mL; in experiment [21] it was 32 µg/mL; in [22] it was 0.032 µg/mL; in [23] it was 0.032 µg/mL (≈ 0.0703 µM); in [24], 16 µg/mL (≈ 35.1 µM). Besides, the MIC in [25] amounted to 256 µg/mL (≈ 562 µM); in experiment [26], 32 µg/mL (≈ 70.3 µM); in experiment [27], 64 µg/mL (≈ 141 µM); in experiment [28], 1 µg/mL; in experiment [29], 0.032 µg/mL (≈ 0.0703 µM); in experiment [30], 4 µg/mL (≈ 8.78 µM). Besides, the MIC in [31] was found to be 0.032 µg/mL.
